S1P1 ag pot: agonists and agonism potentiators of human S1P1 receptor | P21453 | activation, % at 9.5 µM | 56,000 compounds, 0.57% hits | S1P1 CRE-bla cells, forskolin, beta-lactamase FRET, potentiator mode; S1P1 agonist co-added at EC20, 2 nM; 100% = saturating reference agonist, 0% = basal;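 active = activation above a cutoff set at the mean activation of all tested compounds plus 3 SD, cut at about 54% in these data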;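 note: forskolin at 4 µM as EC80 and the EC20 agonist is SEW2871; 100% = SEW2871 at its EC100 plus forskolin at EC80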
Target sequence (P21453 whole entry, looked up): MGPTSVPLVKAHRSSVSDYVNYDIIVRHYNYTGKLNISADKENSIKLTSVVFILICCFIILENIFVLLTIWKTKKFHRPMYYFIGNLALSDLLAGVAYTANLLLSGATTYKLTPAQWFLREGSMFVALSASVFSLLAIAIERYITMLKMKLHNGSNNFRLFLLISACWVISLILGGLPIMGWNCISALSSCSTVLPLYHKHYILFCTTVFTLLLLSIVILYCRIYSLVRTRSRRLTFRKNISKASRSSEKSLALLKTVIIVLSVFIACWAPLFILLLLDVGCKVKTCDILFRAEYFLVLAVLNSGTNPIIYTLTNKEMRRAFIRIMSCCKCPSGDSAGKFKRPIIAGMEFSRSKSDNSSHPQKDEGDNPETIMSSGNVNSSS
S1P3 ag: activates the human S1P3 receptor | Q99500 | S1P3 NFAT-BLA reporter cells, agonism, FRET ratio; relative to 1 µM S1P, basal subtracted | activation, % at 4.5 µM | 60,000 compounds, 0.1% hits | AID 373;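 active = activation above the screen-wide mean plus 3 SD, cut at about 4.5% in these data, passing the limit was not always enough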
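Assay system: CHO cells stably expressing human S1P3, Gα16 and NFAT-β-lactamase reporter. Timing: overnight plating, 4 h compound 37 °C, 2 h substrate RT. Signal: β-lactamase FRET emission ratio 460/535 nm. Measure: percent activation versus median 1 µM S1P response, basal-subtracted, per plate. Repeats: primary screen single test, confirmation screen in triplicate.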
5HT1a antag: blocks the human serotonin 5-HT1a receptor. P08908. CHO 5-HT1a Ga15 NFAT-bla reporter, antagonist mode. inhibition, % at 10 µM. 62,000 compounds, 0.68% hits;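 active = inhibition above the mean of all tested compounds plus 3 SD, cut at about 43% in these data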;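 note: receptor stimulated by 5-CT agonist at 100 nM near EC80; beta-lactamase reporter measured by ratiometric fluorescence of a cleavable substrate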
HTR1A agonist: activates the human 5-HT1a serotonin receptor. 65,000 compounds, 0.56% hits. activation, % at 10 µM. CHO 5-HT1a Ga15 NFAT-bla reporter, FRET ratio; 0% basal, 100% maximal reference agonist. P08908;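 active = activation above the screen-wide mean activation plus 3 SD, cut at about 19% in these data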;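 note: 0% = DMSO wells and 100% = 5-CT at EC100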
5HT1E antag: antagonists of human 5-HT1E serotonin receptor | P28566 | CHO 5-HT1E Ga15 NFAT-bla reporter, FRET, antagonist | inhibition, % at 6 µM | 65,000 compounds, 0.99% hits;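 active = inhibition above a set limit, the mean inhibition across every tested compound plus 3 SD, cut at about 29% in these data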;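 note: signal is the 460 over 535 nm emission ratio of beta-lactamase substrate; 0% = agonist plus DMSO wells and 100% = wells without agonist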
5HT1E ag: activates the human 5-HT1E serotonin receptor | AID 574 | CHO 5-HT1E Ga15 NFAT-bla reporter, FRET; 0% DMSO wells, 100% control agonist wells | 65,000 compounds, 0.69% hits | activation, % at 6 µM | P28566;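 active = activation above a set limit, the screen-wide mean activation plus 3 SD, cut at about 8.5% in these data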;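 note: 100% = positive control agonist at 1 µM giving full maximal response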
Starred values were filed as active, the others as inactive. Most compounds without a hit are left out; they make up all but 3% or so of the library.

What do the screens show for `C=CCOc1cccc(C2C(C(=O)c3ccc(C)o3)=C(O)C(=O)N2c2nccs2)c1` (configuration not stated)?
5HT1a antag: 13; HTR1A agonist: 0; 5HT1E antag: 6; 5HT1E ag: 0

Results for CC(C)CCn1c(CN2CCN(C(=O)c3ccco3)CC2)nc2c1c(=O)n(C)c(=O)n2C ?
S1P1 ag pot: 2; S1P3 ag: 0; 5HT1a antag: 1; HTR1A agonist: 57*; 5HT1E antag: 1; 5HT1E ag: 1

How did COc1ccc(CCNc2nc(C)nc3c2oc2ccccc23)cc1OC do in these assays?
5HT1a antag: 11; HTR1A agonist: 0; 5HT1E antag: 8; 5HT1E ag: -1

Results for Cc1occc1C(=O)N1CCN(c2ccc(Cl)c(Cl)c2)CC1 ?
S1P1 ag pot: 69*; S1P3 ag: -1; 5HT1a antag: 9; HTR1A agonist: 2; 5HT1E antag: 5; 5HT1E ag: 1

What do the screens show for `CC(C)Nc1nc2n(c(=O)n1)CCN2C(C)C`?
S1P3 ag: -1; 5HT1a antag: -3; HTR1A agonist: 1; 5HT1E antag: 0; 5HT1E ag: 0

What do the screens show for `O=S(=O)(Nc1ccc2c(c1)OCCO2)c1ccc2oc3ccccc3c2c1`?
S1P1 ag pot: 72*; S1P3 ag: 0; 5HT1a antag: 17; HTR1A agonist: -1; 5HT1E antag: 5; 5HT1E ag: 0

Results for COc1cccc(C2=NOC(C(=O)NC3CCCCC3)C2)c1 (configuration not stated) ?
S1P1 ag pot: 1; S1P3 ag: 1; 5HT1a antag: -7; HTR1A agonist: 0; 5HT1E antag: 5; 5HT1E ag: 0

Results for COc1ccc(C(=O)N2CCN(C(=O)c3cc(OC)c(OC)c(OC)c3)CC2)cc1 ?
S1P1 ag pot: 4; S1P3 ag: 0; 5HT1a antag: -4; HTR1A agonist: 1; 5HT1E antag: -10; 5HT1E ag: 1

How did c1ccc(-n2cnnc2SCc2cn3ccsc3n2)cc1 do in these assays?
S1P1 ag pot: -4; S1P3 ag: -1; 5HT1a antag: 0; HTR1A agonist: 1; 5HT1E antag: 3; 5HT1E ag: 0

What do the screens show for `O=C(CSc1nnnn1-c1ccccc1)Nc1nsc(-c2ccccc2)n1`?
S1P3 ag: -1; 5HT1a antag: 7; HTR1A agonist: -1; 5HT1E antag: 9; 5HT1E ag: 0

How did CCN(CC)c1ccc(-c2nn3c(-c4n[nH]c5c4CCC5)nnc3s2)cc1 do in these assays?
S1P1 ag pot: -108; S1P3 ag: -1; 5HT1a antag: 56*; HTR1A agonist: 2; 5HT1E antag: 70*; 5HT1E ag: 2

How did CSc1nc(N2CCOCC2)c2c3c(sc2n1)CCCC3 do in these assays?
S1P1 ag pot: -40; S1P3 ag: -1; 5HT1a antag: -14; HTR1A agonist: 5; 5HT1E antag: 32*; 5HT1E ag: 1

Results for CN1CCCc2cc3c(C(F)(F)F)cc(=O)oc3nc21 ?
S1P3 ag: 0; 5HT1a antag: 19; HTR1A agonist: 5; 5HT1E antag: 41*; 5HT1E ag: 2

Results for CCOC(=O)C1CCCN(C(=O)c2cnn3c(C(F)F)cc(-c4ccc(C)cc4)nc23)C1 (configuration not stated) ?
S1P3 ag: -1; 5HT1a antag: 47*; HTR1A agonist: 1; 5HT1E antag: -8; 5HT1E ag: 3

How did CC(C)COC(=O)NCCCOC(=O)Nc1ccccc1 do in these assays?
S1P1 ag pot: 0; S1P3 ag: -1; 5HT1a antag: 18; HTR1A agonist: 224*; 5HT1E antag: -3; 5HT1E ag: 0

How did CCOC(=O)c1nn(-c2ccccc2)c(C#N)c1NC(=O)c1nn(CC)cc1Br do in these assays?
S1P1 ag pot: -44; S1P3 ag: -1; 5HT1a antag: 17; HTR1A agonist: 2; 5HT1E antag: 54*; 5HT1E ag: 0

How did CCOC(=O)c1c(C)[nH]c(C(=O)C(C)OC(=O)c2cccc(OCc3c(C)noc3C)c2)c1C (configuration not stated) do in these assays?
S1P1 ag pot: 101*; S1P3 ag: -2; 5HT1a antag: 6; HTR1A agonist: 10; 5HT1E antag: 11; 5HT1E ag: 1

How did O=C1c2oc3ccc(F)cc3c(=O)c2C(c2ccccc2)N1CC1CCCO1 (configuration not stated) do in these assays?
S1P1 ag pot: -7; S1P3 ag: -1; 5HT1a antag: 3; HTR1A agonist: -3; 5HT1E antag: -4; 5HT1E ag: 1

How did CCOc1ccc(C)cc1S(=O)(=O)NC1CCCCC1 do in these assays?
S1P1 ag pot: 32; S1P3 ag: -1; 5HT1a antag: 17; HTR1A agonist: -2; 5HT1E antag: 7; 5HT1E ag: 0

How did O=C(NC1=NCCS1)c1cc(-c2ccccc2)nn1-c1ccccc1 do in these assays?
S1P1 ag pot: 52; S1P3 ag: 11*; 5HT1a antag: 2; HTR1A agonist: 0; 5HT1E antag: -22; 5HT1E ag: 1

Results for Cc1cccc(C)c1OCC(O)Cn1ccnc1C (configuration not stated) ?
S1P1 ag pot: 4; S1P3 ag: -2; 5HT1a antag: 4; HTR1A agonist: 1; 5HT1E antag: 5; 5HT1E ag: -1

What do the screens show for `CCN1CCN(c2ncc(C(=O)Nc3ccccc3C(=O)OC)c3ccccc23)CC1`?
S1P1 ag pot: -4; S1P3 ag: 0; 5HT1a antag: 0; HTR1A agonist: 1; 5HT1E antag: 6; 5HT1E ag: 17*

How did O=C(CSC1=NCCS1)Nc1ccnc2ccccc12 do in these assays?
S1P1 ag pot: 109*; S1P3 ag: -3; 5HT1a antag: 18; HTR1A agonist: -1; 5HT1E antag: 18; 5HT1E ag: 1

Results for c1ccc2nc3c(nc2c1)c1ccccc1n3CCN1CCOCC1 ?
S1P1 ag pot: -40; S1P3 ag: 0; 5HT1a antag: -6; HTR1A agonist: 1; 5HT1E antag: -4; 5HT1E ag: -1

What do the screens show for `CCC(C)NC(=O)C1=C(C)C(=O)OC12CCC(C)CC2` (configuration not stated)?
S1P1 ag pot: -6; S1P3 ag: 0; 5HT1a antag: 3; HTR1A agonist: -3; 5HT1E antag: -7; 5HT1E ag: 1

Results for Cc1ccc(-n2nc3c([n+]2[O-])CCc2c-3no[n+]2[O-])cc1 ?
S1P1 ag pot: 41; S1P3 ag: -2; 5HT1a antag: 73*; HTR1A agonist: -5; 5HT1E antag: 74*; 5HT1E ag: -2

How did C=CCn1c(=N)c(C(=O)NCCCOC)cc2c(=O)n3ccccc3nc21 do in these assays?
S1P1 ag pot: -26; S1P3 ag: 2; 5HT1a antag: -18; HTR1A agonist: 20*; 5HT1E antag: -3; 5HT1E ag: 6

Source: PubChem (The Scripps Research Institute Molecular Screening Center)
